Assay results from ChEMBL document CHEMBL5653631, “A Potent and Selective ULK1 Inhibitor Suppresses Autophagy and Sensitizes Cancer Cells to Nutrient Stress” (iScience, 2018).

Key:
[1] = molecular target: T1, Beta-adrenergic receptor kinase 1 (Homo sapiens) (UniProt P25098); assay: Inhibition of human recombinant BARK1 at 500 nM in presence of ATP by radiometric assay relative to control
T1 sequence (whole entry): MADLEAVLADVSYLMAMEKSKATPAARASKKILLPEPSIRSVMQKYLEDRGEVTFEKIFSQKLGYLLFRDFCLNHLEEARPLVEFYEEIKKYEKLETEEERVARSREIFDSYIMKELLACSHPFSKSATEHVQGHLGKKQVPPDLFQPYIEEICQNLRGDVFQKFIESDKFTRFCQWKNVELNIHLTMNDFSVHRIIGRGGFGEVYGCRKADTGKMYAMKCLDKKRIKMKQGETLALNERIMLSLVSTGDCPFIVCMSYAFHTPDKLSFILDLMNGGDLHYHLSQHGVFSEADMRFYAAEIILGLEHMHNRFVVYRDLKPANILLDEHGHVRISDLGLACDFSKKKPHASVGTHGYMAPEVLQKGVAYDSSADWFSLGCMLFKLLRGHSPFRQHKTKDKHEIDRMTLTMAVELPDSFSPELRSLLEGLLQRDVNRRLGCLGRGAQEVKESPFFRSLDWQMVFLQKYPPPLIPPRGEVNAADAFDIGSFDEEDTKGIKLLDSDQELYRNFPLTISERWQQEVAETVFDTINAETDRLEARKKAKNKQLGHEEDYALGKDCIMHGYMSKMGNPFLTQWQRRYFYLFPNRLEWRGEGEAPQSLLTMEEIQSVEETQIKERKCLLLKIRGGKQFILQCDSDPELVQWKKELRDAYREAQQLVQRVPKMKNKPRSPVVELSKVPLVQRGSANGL
Summary of the method: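 Part of a radiometric in vitro activity panel of 327 recombinant human kinases. Each kinase was tested in duplicate at one inhibitor concentration. Activity remaining was expressed as a percentage of the vehicle control, and percent inhibition was taken as 100 minus that value.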

[2] = molecular target: Ribosomal protein S6 kinase alpha-5 (Homo sapiens) (UniProt O75582); assay: Inhibition of human recombinant MSK1 at 500 nM related to control ULK1
[3] = molecular target: Serine/threonine-protein kinase PLK1 (Homo sapiens) (UniProt P53350); assay: Inhibition of human recombinant PLK1 at 500 nM related to control ULK1
[4] = molecular target: T2, TGF-beta receptor type-1 (Homo sapiens) (UniProt P36897); assay: Inhibition of human recombinant TGFbR1 at 500 nM related to control ULK1
T2 sequence (whole entry): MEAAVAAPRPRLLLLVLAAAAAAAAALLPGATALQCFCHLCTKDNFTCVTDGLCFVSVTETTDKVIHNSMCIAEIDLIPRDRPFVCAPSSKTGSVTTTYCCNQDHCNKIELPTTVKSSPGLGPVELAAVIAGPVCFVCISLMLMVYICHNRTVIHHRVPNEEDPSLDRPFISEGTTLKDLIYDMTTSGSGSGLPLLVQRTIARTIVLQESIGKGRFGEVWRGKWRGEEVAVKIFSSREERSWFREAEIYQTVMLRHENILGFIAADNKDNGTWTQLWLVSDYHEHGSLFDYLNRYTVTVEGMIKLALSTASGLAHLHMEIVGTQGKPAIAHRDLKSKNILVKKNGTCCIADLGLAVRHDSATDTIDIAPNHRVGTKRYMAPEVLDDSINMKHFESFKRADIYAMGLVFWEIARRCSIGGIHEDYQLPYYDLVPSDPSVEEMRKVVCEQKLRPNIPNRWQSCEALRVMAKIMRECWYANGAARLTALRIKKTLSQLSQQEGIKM

[5] = molecular target: Serine/threonine-protein kinase ULK1 (Homo sapiens, UniProt O75385); assay: Inhibition of ULK1 phosphorylation at Ser15 residue in HEK293 cells incubated for 1 hr by chemiluminescence based immunoblotting analysis; type: cell-based, HEK293T
[6] = molecular target: Tyrosine-protein kinase Lck (Homo sapiens) (UniProt P06239); assay: Inhibition of human recombinant LCK at 15 nM in presence of ATP by radiometric assay relative to control
[7] = molecular target: Ephrin type-A receptor 7 (Homo sapiens) (UniProt Q15375); assay: Inhibition of human recombinant EphA7 at 15 nM related to control ULK1
[8] = molecular target: Serine/threonine-protein kinase WNK1 (Homo sapiens) (UniProt Q9H4A3); assay: Inhibition of human recombinant Wnk1 at 40 nM in presence of ATP by radiometric assay relative to control
[9] = molecular target: T3, Cytoplasmic tyrosine-protein kinase BMX (Homo sapiens) (UniProt P51813); assay: Inhibition of human recombinant BMX at 40 nM related to control ULK1
T3 sequence (whole entry): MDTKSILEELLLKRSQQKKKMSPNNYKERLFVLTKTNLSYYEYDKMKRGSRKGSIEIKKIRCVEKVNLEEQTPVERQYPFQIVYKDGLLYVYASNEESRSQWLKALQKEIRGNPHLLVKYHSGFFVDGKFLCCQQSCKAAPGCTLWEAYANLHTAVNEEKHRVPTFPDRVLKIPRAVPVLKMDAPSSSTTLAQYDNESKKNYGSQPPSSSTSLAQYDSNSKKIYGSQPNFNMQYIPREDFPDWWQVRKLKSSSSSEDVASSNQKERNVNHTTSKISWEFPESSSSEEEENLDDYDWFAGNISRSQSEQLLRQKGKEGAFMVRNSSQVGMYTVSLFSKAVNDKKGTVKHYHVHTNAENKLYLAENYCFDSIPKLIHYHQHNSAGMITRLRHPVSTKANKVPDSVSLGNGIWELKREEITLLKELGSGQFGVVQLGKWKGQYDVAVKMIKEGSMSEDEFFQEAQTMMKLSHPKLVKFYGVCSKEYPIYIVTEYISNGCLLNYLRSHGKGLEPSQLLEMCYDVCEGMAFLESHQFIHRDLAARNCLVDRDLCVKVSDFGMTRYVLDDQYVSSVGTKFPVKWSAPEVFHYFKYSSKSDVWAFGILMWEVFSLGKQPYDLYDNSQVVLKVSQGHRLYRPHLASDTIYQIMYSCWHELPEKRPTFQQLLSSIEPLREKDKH

Chain of Ephrin type-A receptor 7 (Homo sapiens) (Q15375 28-998 limits assumed): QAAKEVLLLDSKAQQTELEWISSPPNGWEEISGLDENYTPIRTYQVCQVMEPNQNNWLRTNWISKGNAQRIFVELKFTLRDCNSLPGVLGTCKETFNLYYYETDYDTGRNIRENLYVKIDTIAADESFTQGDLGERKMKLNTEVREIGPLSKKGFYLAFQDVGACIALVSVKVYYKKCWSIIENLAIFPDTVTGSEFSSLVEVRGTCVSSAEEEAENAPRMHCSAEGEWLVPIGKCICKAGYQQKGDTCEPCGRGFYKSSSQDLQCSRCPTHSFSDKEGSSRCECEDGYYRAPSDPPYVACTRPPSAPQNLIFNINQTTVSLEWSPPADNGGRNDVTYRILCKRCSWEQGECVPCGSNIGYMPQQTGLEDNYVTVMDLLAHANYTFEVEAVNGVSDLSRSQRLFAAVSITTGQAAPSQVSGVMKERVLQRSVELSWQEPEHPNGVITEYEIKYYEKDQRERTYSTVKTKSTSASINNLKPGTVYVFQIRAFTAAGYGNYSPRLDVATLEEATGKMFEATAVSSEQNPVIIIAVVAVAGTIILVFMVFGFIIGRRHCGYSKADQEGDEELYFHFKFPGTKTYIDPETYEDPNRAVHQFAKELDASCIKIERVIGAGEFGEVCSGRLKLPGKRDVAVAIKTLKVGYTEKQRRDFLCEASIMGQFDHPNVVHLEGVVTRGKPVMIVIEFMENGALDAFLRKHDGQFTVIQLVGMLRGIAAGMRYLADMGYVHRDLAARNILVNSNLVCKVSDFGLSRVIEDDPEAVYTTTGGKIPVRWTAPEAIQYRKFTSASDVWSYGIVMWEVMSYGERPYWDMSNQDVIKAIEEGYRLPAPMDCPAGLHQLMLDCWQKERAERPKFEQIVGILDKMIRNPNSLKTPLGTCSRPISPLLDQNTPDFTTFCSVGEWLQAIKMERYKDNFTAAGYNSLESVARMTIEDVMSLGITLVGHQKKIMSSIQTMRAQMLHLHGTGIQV
Chain of Serine/threonine-protein kinase PLK1 (Homo sapiens) (P53350 whole entry): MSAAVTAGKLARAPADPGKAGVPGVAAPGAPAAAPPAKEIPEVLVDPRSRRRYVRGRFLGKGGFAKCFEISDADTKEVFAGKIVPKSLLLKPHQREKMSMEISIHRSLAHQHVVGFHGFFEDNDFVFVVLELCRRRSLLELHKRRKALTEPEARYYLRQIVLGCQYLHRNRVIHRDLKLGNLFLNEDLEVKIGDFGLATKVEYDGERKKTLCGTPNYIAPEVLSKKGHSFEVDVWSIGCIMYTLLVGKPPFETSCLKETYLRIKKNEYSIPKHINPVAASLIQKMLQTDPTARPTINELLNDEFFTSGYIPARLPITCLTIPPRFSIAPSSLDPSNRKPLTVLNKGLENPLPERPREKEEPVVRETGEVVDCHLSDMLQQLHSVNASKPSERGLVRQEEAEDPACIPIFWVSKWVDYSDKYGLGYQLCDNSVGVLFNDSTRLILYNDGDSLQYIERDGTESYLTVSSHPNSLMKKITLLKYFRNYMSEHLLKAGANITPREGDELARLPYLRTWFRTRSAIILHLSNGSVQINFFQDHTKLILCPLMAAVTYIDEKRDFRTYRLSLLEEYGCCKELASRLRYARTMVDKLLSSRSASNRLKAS
Chain of Serine/threonine-protein kinase ULK1 (O75385 whole entry): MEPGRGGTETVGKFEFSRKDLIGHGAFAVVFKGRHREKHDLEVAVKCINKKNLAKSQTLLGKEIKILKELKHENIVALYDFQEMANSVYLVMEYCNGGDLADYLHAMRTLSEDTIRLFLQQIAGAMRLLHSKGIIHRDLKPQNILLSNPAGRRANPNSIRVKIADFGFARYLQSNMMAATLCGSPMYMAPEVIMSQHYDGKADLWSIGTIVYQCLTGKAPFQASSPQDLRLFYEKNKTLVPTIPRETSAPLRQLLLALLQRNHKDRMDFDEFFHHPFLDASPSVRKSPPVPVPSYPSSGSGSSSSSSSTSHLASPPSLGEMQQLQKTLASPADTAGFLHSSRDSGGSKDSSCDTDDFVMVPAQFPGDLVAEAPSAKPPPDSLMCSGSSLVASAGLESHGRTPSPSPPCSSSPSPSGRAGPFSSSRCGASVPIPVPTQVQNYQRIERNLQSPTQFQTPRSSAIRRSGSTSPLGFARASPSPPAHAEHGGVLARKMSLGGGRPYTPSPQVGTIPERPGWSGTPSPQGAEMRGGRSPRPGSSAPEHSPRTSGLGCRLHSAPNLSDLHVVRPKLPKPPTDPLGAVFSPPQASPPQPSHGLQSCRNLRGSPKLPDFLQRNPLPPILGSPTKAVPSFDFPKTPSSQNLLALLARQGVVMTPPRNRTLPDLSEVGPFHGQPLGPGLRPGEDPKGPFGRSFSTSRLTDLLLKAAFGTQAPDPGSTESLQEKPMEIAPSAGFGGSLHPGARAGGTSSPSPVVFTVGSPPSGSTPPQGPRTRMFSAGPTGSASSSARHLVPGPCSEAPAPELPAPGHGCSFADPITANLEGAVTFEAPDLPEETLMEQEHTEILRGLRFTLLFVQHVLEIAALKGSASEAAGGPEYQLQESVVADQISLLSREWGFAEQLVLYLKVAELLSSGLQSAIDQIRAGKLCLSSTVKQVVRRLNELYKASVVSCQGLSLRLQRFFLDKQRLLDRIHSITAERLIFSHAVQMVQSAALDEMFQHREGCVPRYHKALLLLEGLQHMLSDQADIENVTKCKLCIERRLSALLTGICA
Chain of Tyrosine-protein kinase Lck (Homo sapiens) (P06239 2-509 limits assumed): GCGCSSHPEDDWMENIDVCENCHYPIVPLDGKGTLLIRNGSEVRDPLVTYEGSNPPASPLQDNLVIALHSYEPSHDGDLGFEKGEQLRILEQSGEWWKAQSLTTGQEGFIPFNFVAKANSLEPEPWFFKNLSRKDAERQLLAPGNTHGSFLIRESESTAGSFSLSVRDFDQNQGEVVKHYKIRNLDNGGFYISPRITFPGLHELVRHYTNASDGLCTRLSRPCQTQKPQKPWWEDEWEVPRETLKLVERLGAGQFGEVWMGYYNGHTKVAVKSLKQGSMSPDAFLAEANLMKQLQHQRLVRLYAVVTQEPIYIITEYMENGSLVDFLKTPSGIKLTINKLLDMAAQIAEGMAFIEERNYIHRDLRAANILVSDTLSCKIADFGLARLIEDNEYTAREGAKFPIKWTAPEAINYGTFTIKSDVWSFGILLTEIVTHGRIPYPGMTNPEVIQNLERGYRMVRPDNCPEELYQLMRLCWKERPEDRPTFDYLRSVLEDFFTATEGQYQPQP
Chain of Ribosomal protein S6 kinase alpha-5 (Homo sapiens) (O75582 whole entry, looked up): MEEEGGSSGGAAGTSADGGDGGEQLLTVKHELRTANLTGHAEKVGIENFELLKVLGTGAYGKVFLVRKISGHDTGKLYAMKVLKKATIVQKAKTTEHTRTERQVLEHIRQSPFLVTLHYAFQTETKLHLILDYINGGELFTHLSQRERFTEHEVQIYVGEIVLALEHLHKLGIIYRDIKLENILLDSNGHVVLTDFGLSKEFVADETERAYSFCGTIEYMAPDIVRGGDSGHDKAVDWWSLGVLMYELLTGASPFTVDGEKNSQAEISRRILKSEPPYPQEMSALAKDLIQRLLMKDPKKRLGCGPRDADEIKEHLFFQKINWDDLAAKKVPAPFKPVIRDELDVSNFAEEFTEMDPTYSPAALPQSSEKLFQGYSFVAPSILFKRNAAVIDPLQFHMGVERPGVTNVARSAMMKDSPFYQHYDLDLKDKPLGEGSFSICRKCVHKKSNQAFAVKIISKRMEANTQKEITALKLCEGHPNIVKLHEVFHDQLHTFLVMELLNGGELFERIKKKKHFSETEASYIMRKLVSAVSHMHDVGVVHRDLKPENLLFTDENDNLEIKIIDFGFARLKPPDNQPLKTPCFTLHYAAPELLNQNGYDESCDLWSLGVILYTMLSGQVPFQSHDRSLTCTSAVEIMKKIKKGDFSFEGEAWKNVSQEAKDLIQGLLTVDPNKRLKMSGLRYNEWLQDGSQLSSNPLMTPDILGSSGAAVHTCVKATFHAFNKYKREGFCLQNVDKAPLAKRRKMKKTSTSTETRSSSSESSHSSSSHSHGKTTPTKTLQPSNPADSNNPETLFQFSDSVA

CNC(=O)c1ccccc1Oc1nc(Nc2cc(OC)c(OC)c(OC)c2)ncc1Br
inhibition [1]: 8%
fold change (FC) [2]: 0.15
fold change (FC) [3]: 0
fold change (FC) [4]: 0

CC(C)[C@H](NC(=O)c1cc(-c2cnn3cc(-c4ccc(OCCN5CCCCC5)cc4)cnc23)cs1)C(F)(F)F
EC50 [5]: 83 nM
inhibition [6]: 11%
fold change (FC) [7]: 0

O=C(N[C@@H](C1CC1)C(F)(F)F)c1cc(-c2cnn3cc(-c4ccc(F)cc4)cnc23)cs1
inhibition [8]: 12%
fold change (FC) [9]: 0.05
